Assay results from ChEMBL document CHEMBL1126766 (J Med Chem, 1993).

What was measured:
Type in all cases: functional
Vanilloid receptor [1] = molecular target: T1, Vanilloid receptor (Rattus norvegicus, UniProt Q9ERZ8+Q9WUD2+O35433); test: In vitro effective concentration for [Ca2+] uptake into dorsal root ganglia neurones in culture
Cavia porcellus = organism: Cavia porcellus; test: Effective concentration for guinea pig ileum contraction in an in vitro assay
Mus musculus = organism: Mus musculus; test: Effective analgesic dose in mouse tail-flick latency assay
Vanilloid receptor [2] = molecular target: T1, Vanilloid receptor; test: In vitro effective concentration for Ca++ uptake into dorsal root ganglia neurones in culture
Summary of the method: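 Uptake of 45Ca2+ tracer into cultured dorsal root ganglion neurones, evoked by the applied agonist analogues. Potency is expressed as EC50 in μM, reported ± an error term. Full assay details are held in an earlier paper of the series.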

EC50 (Vanilloid receptor [1])	EC50 (Vanilloid receptor [2])	SMILES	further results
–	0.16 µM	CCCCCCCCCCCC/N=C(\S)NCc1ccc(O)c(OC)c1	–
1.24 µM	–	COc1cc(CNC(=O)/C=C/c2ccc(Cl)cc2)ccc1O	–
0.24 µM	–	COc1cc(CNC(=O)/C=C/c2ccc(-c3ccccc3)cc2)ccc1O	–
> 100 µM	–	COc1cc(C/N=C(/N)S)ccc1O	–
1000 µM	–	COc1cc(CNC(=O)/C=C/c2ccc(NC=O)cc2)ccc1O	–
21 µM	–	COc1cc(CNC(=O)CCc2ccc([N+](=O)[O-])cc2)ccc1O	–
–	–	CCCCCCCC/N=C(\S)NCc1ccc(O)c(OC)c1	EC50 (Vanilloid receptor [2]; read-out: EC50): 0.06 µM; EC50 (Cavia porcellus): 0.06 µM; ED50 (Mus musculus): 3.2 µmol/kg
–	8.1 µM	CCCCCCCCCCCCCCCCCC/N=C(\S)NCc1ccc(O)c(OC)c1	–
–	0.17 µM	CCCCCCCC/C=C\CCCCCCCC(=O)NCc1ccc(O)c(OC)c1 [OLVANIL]	–
–	> 100 µM	COc1cc(CNC(=O)CBr)ccc1O	–
–	0.36 µM	CCCCCCCC/C=C/CCCCCCCC(=O)NCc1ccc(O)c(OC)c1	–
1.08 µM	–	COc1cc(C/N=C(\S)NC2[C@H]3C[C@@H]4C[C@@H](C[C@H]2C4)C3)ccc1O (stereo partly drawn)	–
–	> 100 µM	COCCOCCOCC(=O)NCCCCCCCCCCC(=O)NCc1ccc(O)c(OC)c1	–
0.66 µM	–	COc1cc(CC(=O)NCCc2ccc(Cl)cc2)ccc1O	–
–	> 100 µM	COc1cc(C/N=C(\S)NC(c2ccccc2)(c2ccccc2)c2ccccc2)ccc1O	–
–	> 100 µM	COc1cc(CNC(=O)CCCCCCCCCCC(=O)O)ccc1O	–
–	–	COc1cc(CNC(=O)CCCC/C=C/C(C)C)ccc1O [CAPSAICIN]	ED50 (Mus musculus): 15 µmol/kg
26.5 µM	–	COc1cc(CNC(=O)/C=C/c2ccc(C#N)cc2)ccc1O	–
–	–	CCCCCCCCC(=O)NCc1ccc(O)c(OC)c1 [NONIVAMIDE]	EC50 (Vanilloid receptor [2]; read-out: EC50): 0.55 µM
0.35 µM	–	COc1cc(CNC(=O)/C=C/c2ccc(I)cc2)ccc1O	–
> 100 µM	–	COCCOCC(=O)NCc1ccc(O)c(OC)c1	–

EC50 (Vanilloid receptor [1])	EC50 (Vanilloid receptor [2])	SMILES	further results
0.27 µM	–	COc1cc(C/N=C(\S)NC(c2ccccc2)c2ccccc2)ccc1O	–
79.8 µM	–	COc1cc(CNC(=O)CCCCCNC(=O)OC(C)(C)C)ccc1O	–
0.62 µM	–	COc1cc(CNC(=O)/C=C/c2ccc(Cl)cc2Cl)ccc1O	–
7.77 µM	–	COc1cc(CNC(=O)Cc2ccc(Cl)cc2)ccc1O	–
> 100 µM	–	COCCOCCOCC(=O)NCc1ccc(O)c(OC)c1	–
> 100 µM	–	COc1cc(CNC(=O)CCCCCN)ccc1O.O=C(O)C(F)(F)F	–
3.09 µM	–	COc1cc(CNC(=O)CCc2ccc(Cl)cc2)ccc1O	–
50.1 µM	–	COc1cc(CNC(=O)/C=C\c2ccc(Cl)cc2)ccc1O	–
> 100 µM	–	COc1cc(CNC(=O)CCc2ccc(O)cc2)ccc1O	–
–	> 100 µM	CCCCCCCC/C=C/CCCCCCC/N=C(\S)NCc1ccc(O)c(OC)c1	–
–	4.58 µM	COc1cc(CNC(=O)/C=C/c2ccc([N+](=O)[O-])cc2)ccc1O	–
4.1 µM	–	COc1cc(CNC(=O)C#Cc2ccc(Cl)cc2)ccc1O	–
–	> 100 µM	CCCCCCCCCCCCCCCC/N=C(\S)NCc1ccc(O)c(OC)c1	–
45.26 µM	–	COc1cc(CNC(=O)CCc2ccccc2)ccc1O	–
–	0.11 µM	CCCCCCCCCC/N=C(\S)NCc1ccc(O)c(OC)c1	–
2.58 µM	–	COc1cc(CNC(=O)/C=C/c2cccc(Cl)c2)ccc1O	–
–	> 100 µM	COc1cc(CNC(=O)CCl)ccc1O	–
4.39 µM	–	COc1cc(CNC(=O)/C=C/c2ccc(N(C)C)cc2)ccc1O	–
–	4.2 µM	COc1cc(CNC(=O)CCc2ccc(N=[N+]=[N-])cc2)ccc1O	–
11.8 µM	–	COc1cc(CNC(=O)/C=C/c2ccccc2)ccc1O	–
–	0.1 µM	CCCCCCCCC/N=C(\S)NCc1ccc(O)c(OC)c1	–

SMILES	EC50 (Vanilloid receptor [1])	EC50 (Vanilloid receptor [2])	further results
CCCCC/N=C(\S)NCc1ccc(O)c(OC)c1	1.96 µM	–	EC50 (Cavia porcellus): 1.8 µM; ED50 (Mus musculus): > 50 µmol/kg
CCCCCC/N=C(\S)NCc1ccc(O)c(OC)c1	0.18 µM	–	EC50 (Cavia porcellus): 0.18 µM; ED50 (Mus musculus): 12.5 µmol/kg
CCCCCCCCCCCCCCCCCC(=O)NCc1ccc(O)c(OC)c1	–	> 100 µM	–
COc1cc(CNC(=O)CCCCCCC(C)C)ccc1O [DIHYDROCAPSAICIN]	0.19 µM	–	–
CCCC/N=C(\S)NCc1ccc(O)c(OC)c1	9.48 µM	–	EC50 (Cavia porcellus): 3.4 µM; ED50 (Mus musculus): > 50 µmol/kg
CCCCCCC/N=C(\S)NCc1ccc(O)c(OC)c1	–	0.29 µM	EC50 (Cavia porcellus): 0.1 µM; ED50 (Mus musculus): 15 µmol/kg
